From PubChem BioAssay
CR mimetic SO: yeast age-related superoxide inhibition as caloric restriction mimetic. S. cerevisiae aged cells, superoxide DHE fluorescence; hits give low values. superoxide response (% of plate mean), % at 10 µM. hit rate 0.18% among 330,000;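 active = superoxide response under a set limit, about three screen SD below normal, cut at about 65% in these data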;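 note: yeast aged for seven days with compound at 30 °C before DHE staining; 100% = average MFI of all compound-treated wells on the plate with controls excluded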
TRPC4 act: opens the mouse TRPC4 cation channel; Q9QUQ5; HEK293 TRPC4beta/mu-opioid, Fluo4 calcium fluorescence; hits give high values; AID 2237; B-score at 10 µM; hit rate 0.49% among 310,000;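 active = B-score above 5 SD of library B-scores, and initial fluorescence ratio not above library mean plus 5 SD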;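 note: positive B-score marks a calcium rise read as TRPC4 activation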
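System: HEK293 cells stably co-expressing mouse TRPC4beta and mu-opioid receptor; Schedule: Fluo4 dye loading 45 min at room temperature, 110 s recording; Detection: Fluo4 fluorescence, kinetic; Evaluation: B-scored integrated calcium fluorescence ratio; Controls: buffer (low) and maximal DAMGO (high).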
TRPC4 PAM: TRPC4 (mouse) allosteric potentiation | Q9QUQ5 | HEK293 TRPC4beta/mu-opioid, DAMGO EC20, Fluo-4 Ca2+ flux; hits give high values | B-score at 10 µM | hit rate 0.42% among 310,000 | AID 2227;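 active = B-score of calcium response area above 5 SD of library B-scores, with initial fluorescence ratio within 5 SD of library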;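 note: B-score of integrated fluorescence ratio over time as area under calcium response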
TRPC6 inhibitor: inhibitors of mouse TRPC6 channel; Q61143; B-score at 10 µM; hit rate 1.1% among 310,000; HEK293-TRPC6, membrane potential dye, ACh-evoked depolarization; hits give low values; AID 2553;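 active = B-score under library mean minus 3 SD, initial fluorescence not abnormally high, positive integrated signal ratio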;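 note: B-score derived from integrated fluorescence ratio over the kinetic read; more negative B-score means stronger inhibition of depolarization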
TRPC4 inh: TRPC4 (mouse) channel inhibition; HEK293 TRPC4beta/mu-opioid, DAMGO-evoked Fluo4 calcium flux; hits give low values; B-score at 10 µM; Q9QUQ5; hit rate 0.39% among 300,000;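 active = B-score over 3 SD under the library average, no early fluorescence shift, positive overall ratio signal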
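Material: HEK293 cells with stable TRPC4beta plus mu-opioid receptor expression; probe or stimulus: DAMGO in two steps, submaximal then maximal; technique: Fluo4 calcium fluorescence by kinetic imaging, 5 s 1 Hz baseline; measure: integrated fluorescence ratio relative to baseline, converted to per-well B score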
TRPC6 act: activates the mouse TRPC6 cation channel; Q61143; AID 2550; B-score at 10 µM; hit rate 0.13% among 310,000; HEK293-TRPC6 membrane potential dye fluorescence; hits give high values;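 active = B-score of the integrated fluorescence ratio above library mean plus 3 SD, and starting fluorescence ratio within library mean plus 5 SD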;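 note: higher score means more depolarization so channel activation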
HEK293 TRPC6 ctr: parental HEK293 nonspecific activity of TRPC6 modulators. shares compounds with TRPC6 inhibitor. membrane potential dye fluorescence. membrane potential signal change, % at 10 µM. AID 488924. hit rate 51% among 2,400;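 active = membrane potential signal moves up or down beyond 5 SD from buffer-only wells, on both duplicate plates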
HEK293 MPD ctr 2: second check of TRPC6 modulator effects in parental HEK293 cells; membrane potential dye fluorescence; after compound, maximal acetylcholine stimulation; hit rate 14% among 2,400; shares compounds with TRPC6 inhibitor; inhibition, % at 10 µM;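 active = membrane potential signal drops by more than 5 SD from the mean control signal, in both duplicate plates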;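 note: plate controls were acetylcholine ECmax control wells for no effect and buffer only wells for full effect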
TRPC4 ctr mod: selectivity of TRPC6 modulators against mouse TRPC4; shares compounds with TRPC6 inhibitor; HEK293 TRPC4/mu-opioid, membrane potential fluorescence; percent change from control (negative = decrease, positive = increase), % at 10 µM; hit rate 69% among 2,400;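 active = membrane potential signal moved up or down beyond 5 SD of buffer control wells, in both duplicate plates, actives on both sides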;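 note: plate controls were assay buffer wells for no effect and DAMGO maximal-effect wells for full effect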
TRPC4/MOR inh 2: second check of whether TRPC6 modulators also affect mouse TRPC4. shares compounds with TRPC6 inhibitor. HEK293 TRPC4/mu-opioid, membrane potential dye fluorescence; stimulated with maximal-effect DAMGO. inhibition, % at 10 µM. hit rate 55% among 2,400;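 active = drop in membrane potential signal beyond 5 SD of the control wells in both duplicate plates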;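 note: TRPC4 counter screen for TRPC6 hits run under conditions tuned for TRPC6 not TRPC4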
TRPC6 inh conf: mouse TRPC6 inhibitor confirmation; AID 488960; HEK293-TRPC6, membrane potential dye, ACh-evoked depolarization; inhibition, % at 10 µM; hit rate 43% among 3,300; shares compounds with TRPC6 inhibitor;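 active = fluorescence ratio falls more than 5 SD below the full-stimulation control mean, in both duplicate runs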;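 note: integrated fluorescence ratio of peak minus minimum over baseline after agonist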
TRPC6 act conf: confirmation of mouse TRPC6 activators | HEK293-TRPC6 membrane potential dye fluorescence, FDSS | AID 488961 | activation, % at 10 µM | shares compounds with TRPC6 inhibitor | hit rate 11% among 2,800;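 active = ratio signal rise beyond 5 SD above unstimulated control wells' mean, seen in both duplicate runs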;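 note: plate controls were buffer EC0 wells for no effect and acetylcholine ECmax response for full effect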
* marks the source's active call; other numbers are inactive results. Most compounds without a hit are left out; they make up all but 2.3% or so of the library.

How did Cc1ccccc1Oc1cc(NC(=O)Cn2cnc([N+](=O)[O-])c2)cc([N+](=O)[O-])c1 do in these assays?
CR mimetic SO: 95; TRPC4 act: inactive; TRPC4 PAM: inactive; TRPC6 inhibitor: inactive; TRPC4 inh: inactive; TRPC6 act: inactive

How did N#CC1=C(N)Oc2cc(N)ccc2C1c1ccc(Cl)cc1 (centres undefined) do in these assays?
CR mimetic SO: 104; TRPC4 act: inactive; TRPC4 PAM: inactive; TRPC6 inhibitor: inactive; TRPC4 inh: inactive; TRPC6 act: 12*; HEK293 TRPC6 ctr: inactive; HEK293 MPD ctr 2: inactive; TRPC4 ctr mod: inactive; TRPC4/MOR inh 2: inactive; TRPC6 inh conf: inactive; TRPC6 act conf: inactive

How did CCCn1nc([N+](=O)[O-])c(C(C#N)c2nc3ccccc3s2)c(Cl)c1=O (centres undefined) do in these assays?
CR mimetic SO: 137; TRPC4 act: inactive; TRPC4 PAM: inactive; TRPC6 inhibitor: -13*; TRPC4 inh: inactive; TRPC6 act: inactive; HEK293 TRPC6 ctr: -210%*; HEK293 MPD ctr 2: inactive; TRPC4 ctr mod: -36%*; TRPC4/MOR inh 2: 83%*; TRPC6 inh conf: 66%*; TRPC6 act conf: inactive

What do the screens show for `COCCCN1C(=O)C(=O)/C(=C(/O)c2ccc(OC(C)C)cc2)C1c1ccc(O)c(OC)c1` (centres undefined)?
CR mimetic SO: 102; TRPC4 act: inactive; TRPC4 PAM: inactive; TRPC6 inhibitor: inactive; TRPC4 inh: inactive; TRPC6 act: inactive

Results for COc1ccc2nc3cc(Cl)ccc3c(Nc3cc(C(C)C)c(O)cc3C)c2c1 ?
CR mimetic SO: 111; TRPC4 act: inactive; TRPC4 PAM: inactive; TRPC6 inhibitor: inactive; TRPC4 inh: inactive; TRPC6 act: inactive

What do the screens show for `Cc1ccc(NC(=O)c2c(O)c3ccccc3n(C)c2=O)nc1`?
CR mimetic SO: 101; TRPC4 act: inactive; TRPC4 PAM: inactive; TRPC6 inhibitor: inactive; TRPC4 inh: inactive; TRPC6 act: inactive

How did O=C(CCc1ccccc1)c1c(O)cc(O)cc1O do in these assays?
CR mimetic SO: 99; TRPC4 act: inactive; TRPC4 PAM: inactive; TRPC6 inhibitor: -5.6*; TRPC4 inh: inactive; TRPC6 act: inactive; HEK293 TRPC6 ctr: -84%*; HEK293 MPD ctr 2: inactive; TRPC4 ctr mod: -20%*; TRPC4/MOR inh 2: 74%*; TRPC6 inh conf: 50%*; TRPC6 act conf: inactive

What do the screens show for `CN(C)c1ccc(N=Nc2cccc(F)c2)cc1`?
CR mimetic SO: 95; TRPC4 act: inactive; TRPC4 PAM: inactive; TRPC6 inhibitor: inactive; TRPC4 inh: inactive; TRPC6 act: inactive

How did C=CCOc1ccc(Br)cc1CNC(C)(C)C do in these assays?
CR mimetic SO: 95; TRPC4 act: inactive; TRPC4 PAM: inactive; TRPC6 inhibitor: -6.1*; TRPC4 inh: inactive; TRPC6 act: inactive; HEK293 TRPC6 ctr: 214%*; HEK293 MPD ctr 2: 98%*; TRPC4 ctr mod: 52%*; TRPC4/MOR inh 2: 100%*; TRPC6 inh conf: 80%*
